An excerpt weighted towards active compounds, which were near 1.8% of everything screened.
NPY1 pot ag: NPY-Y1 receptor potentiators or agonists, primary screen, cell-based. NPY-Y1 expressing cells, potentiator/agonist activation. activation, % at 3.6 µM. actives 0.37% (n = 220,000). AID 1304, 2008; in the data active = activation above about 33%, passing the limit was not always enough;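 also: cells stimulated with NPY at EC10 then isoproterenol at EC100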
Target sequence (P25929 whole entry, looked up): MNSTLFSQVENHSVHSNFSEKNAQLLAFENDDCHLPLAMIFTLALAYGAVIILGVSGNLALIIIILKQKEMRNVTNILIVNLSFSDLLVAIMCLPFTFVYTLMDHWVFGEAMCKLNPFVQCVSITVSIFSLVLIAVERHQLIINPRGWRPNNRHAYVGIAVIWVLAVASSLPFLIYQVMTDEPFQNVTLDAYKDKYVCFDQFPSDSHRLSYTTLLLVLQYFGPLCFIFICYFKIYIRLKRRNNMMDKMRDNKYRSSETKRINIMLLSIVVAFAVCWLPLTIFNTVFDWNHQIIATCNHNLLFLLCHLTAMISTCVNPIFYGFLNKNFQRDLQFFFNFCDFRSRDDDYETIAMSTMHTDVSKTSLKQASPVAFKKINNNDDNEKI
NPY Y1 blocker: NPY-Y1 receptor antagonists, primary screen, cell-based | Neuropeptide Y receptor type 1 (Homo sapiens), P25929 | HEK293-CNG Y1 cells, membrane potential fluorescence; NPY at EC95, then isoproterenol | inhibition, % at 3.6 µM | actives 1% (n = 200,000) | AID 1040, 2008;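 active = inhibition above the campaign mean inhibition of all tested compounds plus 3 SD, cut at about 20% in these data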
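Material: HEK293 Y1/CNG channel cell line | Also added: NPY (25 nM), isoproterenol (1 µM), Ro 20-1724 (25 µM) | Compound: One concentration, 3.6 µM, in 0.4% DMSO | Schedule: 3 h dye uptake, 1 h room-temperature compound, 45 min post-isoproterenol | Signal: Membrane-potential fluorescent dye readout | Read-out: % inhibition of NPY effect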
NPY2 pot ag: NPY-Y2 potentiators or agonists, primary screen, cell-based. AID 1359, 2008. cells expressing NPY-Y2, potentiator/agonist read-out. activation, % at 3.6 µM. Neuropeptide Y receptor type 2 (Homo sapiens), P49146. actives 0.45% (n = 220,000); in the data active = activation above about 27%;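 also: cells stimulated with NPY near EC25 plus isoproterenol at EC100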
NPY-Y2 antag: NPY-Y2 receptor antagonists, primary screen, cell-based; Neuropeptide Y receptor type 2 (Homo sapiens), P49146; NPY-Y2 expressing cells, antagonist mode; inhibition, % at 2.7 µM; actives 0.99% (n = 140,000); AID 793, 2007; in the data active = inhibition above about 17%
Hits are given with their value.

How did COc1ccccc1C(=O)OCCNC(=O)Cn1cnc2c1c(=O)n(C)c(=O)n2C do in these assays?
NPY1 pot ag: inactive; NPY Y1 blocker: inactive; NPY2 pot ag: inactive

How did CC(C)Cn1cc(C(=O)N2CCOCC2)c2c3ccccc3n(C)c2c1=O do in these assays?
NPY1 pot ag: inactive; NPY Y1 blocker: inactive; NPY2 pot ag: inactive; NPY-Y2 antag: inactive

Results for CCN(CC)C(=S)Nc1ccc(Cl)c(Cl)c1 ?
NPY1 pot ag: inactive; NPY Y1 blocker: inactive; NPY2 pot ag: inactive; NPY-Y2 antag: inactive

What do the screens show for `O=[N+]([O-])c1ccc(C2CCCC/C2=N/OCc2ccc(F)cc2)c([N+](=O)[O-])c1` (stereo unspecified)?
NPY1 pot ag: inactive; NPY Y1 blocker: inactive; NPY2 pot ag: inactive; NPY-Y2 antag: inactive

Results for COc1ccccc1NC(=O)COc1ccc(Br)cc1CNC1CCCC1 ?
NPY1 pot ag: inactive; NPY Y1 blocker: 21; NPY2 pot ag: inactive

How did CC(=O)c1sccc1NC(=O)CC(C)(C)CC(=O)O do in these assays?
NPY1 pot ag: inactive; NPY2 pot ag: inactive

What do the screens show for `COc1ccc(-c2cc(C(F)(F)F)n3ncc(C(=O)NCC4CCCO4)c3n2)cc1OC` (stereo unspecified)?
NPY1 pot ag: inactive; NPY Y1 blocker: inactive; NPY2 pot ag: inactive; NPY-Y2 antag: inactive

Results for Cc1ccc(OCCn2c(NC(=O)c3ccco3)nc3ccccc32)cc1 ?
NPY1 pot ag: inactive; NPY Y1 blocker: inactive; NPY2 pot ag: inactive; NPY-Y2 antag: 20.2

What do the screens show for `CC1=C(C(=O)N2CCCCC2)C(c2cccs2)C2=C(CCCC2=O)N1` (stereo unspecified)?
NPY1 pot ag: inactive; NPY Y1 blocker: inactive; NPY2 pot ag: inactive; NPY-Y2 antag: 22

Results for OC(c1cc(C(F)(F)F)nc2c(Cl)cc(Cl)cc12)C1CCCCN1 (stereo unspecified) ?
NPY1 pot ag: 66; NPY2 pot ag: 62

How did Cc1ccc(-c2n[nH]c(=S)n2/N=C/c2c(C)nn(-c3ccccc3)c2C)cc1 do in these assays?
NPY1 pot ag: inactive; NPY Y1 blocker: inactive; NPY2 pot ag: inactive; NPY-Y2 antag: inactive

Results for COc1ccc(-c2cc(C(F)F)n3ncc(C(=O)NCC4CCCO4)c3n2)cc1 (stereo unspecified) ?
NPY1 pot ag: inactive; NPY Y1 blocker: 29.0; NPY2 pot ag: inactive; NPY-Y2 antag: 28.9

How did CCOc1ccc(NC(=O)C2C3CCC4C(CCC32)C4(Cl)Cl)cc1 (stereo unspecified) do in these assays?
NPY1 pot ag: inactive; NPY Y1 blocker: inactive; NPY2 pot ag: inactive

Results for Cc1c[nH]c(=O)c([N+](=O)[O-])c1 ?
NPY1 pot ag: inactive; NPY2 pot ag: inactive

What do the screens show for `O=C(O)CCCC(=O)N1N=C(c2ccccc2)CC1c1cccs1` (stereo unspecified)?
NPY1 pot ag: inactive; NPY2 pot ag: inactive

What do the screens show for `c1ccc(-c2nc(-n3ccnc3)nc(-n3ccnc3)n2)cc1`?
NPY1 pot ag: inactive; NPY Y1 blocker: inactive; NPY2 pot ag: inactive; NPY-Y2 antag: inactive

What do the screens show for `Cc1ccnc(NC(=O)CCC2CCCCC2)c1`?
NPY1 pot ag: inactive; NPY Y1 blocker: 23.1; NPY2 pot ag: inactive; NPY-Y2 antag: 19.9

Results for O=C(COC(=O)CSc1cccc2cccc(Cl)c12)Nc1ncc(C(F)(F)F)cc1Cl ?
NPY1 pot ag: inactive; NPY Y1 blocker: inactive; NPY2 pot ag: inactive; NPY-Y2 antag: inactive

How did CC(Nc1ccc(Cl)cc1)C(=O)NN (stereo unspecified) do in these assays?
NPY1 pot ag: inactive; NPY2 pot ag: inactive

How did CC1CCN(c2ccccc2NC(=S)NC(=O)c2ccco2)CC1 do in these assays?
NPY1 pot ag: inactive; NPY Y1 blocker: 34.9; NPY2 pot ag: inactive; NPY-Y2 antag: inactive

How did COC(=O)CSc1nc(N)c(C#N)c(-c2ccc(O)cc2)c1C#N do in these assays?
NPY1 pot ag: inactive; NPY2 pot ag: inactive

Results for N#Cc1c(NC(=O)CSc2nnc(-c3ccco3)n2-c2ccccc2)sc2c1CCC2 ?
NPY1 pot ag: 110.5; NPY Y1 blocker: inactive; NPY2 pot ag: 42.6; NPY-Y2 antag: inactive

Results for N=c1n(CCN2CCCCC2)c2ccccc2n1CC(O)c1cccc(Br)c1 (stereo unspecified) ?
NPY1 pot ag: inactive; NPY Y1 blocker: 41; NPY2 pot ag: inactive; NPY-Y2 antag: 32

Results for O=c1[nH]c2cc(Cl)c([N+](=O)[O-])nc2[nH]1 ?
NPY1 pot ag: inactive; NPY Y1 blocker: 22.1; NPY2 pot ag: inactive; NPY-Y2 antag: 17.8

Results for O=C(O)C1CCN(c2nc(-c3ccccc3)nc3c2oc2ccccc23)CC1 ?
NPY1 pot ag: inactive; NPY Y1 blocker: inactive; NPY2 pot ag: inactive; NPY-Y2 antag: inactive

What do the screens show for `O=C(Nc1ccc(F)cc1)Nc1cc(OCC(F)(F)F)cc(OCC(F)(F)F)c1`?
NPY1 pot ag: 65.5; NPY Y1 blocker: inactive; NPY2 pot ag: 53.6; NPY-Y2 antag: inactive

How did CCOC(=O)c1sc(N(Cc2ccccc2)C(=O)COC(=O)c2ccc(O)cc2)nc1C do in these assays?
NPY1 pot ag: inactive; NPY Y1 blocker: 41.8; NPY2 pot ag: inactive; NPY-Y2 antag: 26.2

What do the screens show for `CCC(C)(C)n1nnnc1C(c1ccc(OC)c(OC)c1)N1CCN(c2cccc(OC)c2)CC1` (stereo unspecified)?
NPY1 pot ag: inactive; NPY Y1 blocker: 24; NPY2 pot ag: inactive; NPY-Y2 antag: 22

How did Cc1ccc([N+](=O)[O-])cc1NC(=O)CN(C(=O)c1ccccc1Cl)C1CCCCC1 do in these assays?
NPY1 pot ag: inactive; NPY Y1 blocker: 50; NPY2 pot ag: inactive; NPY-Y2 antag: 26

What do the screens show for `COc1ccc(NC(C)=O)cc1NC(=O)c1ccc(Cl)cc1`?
NPY1 pot ag: inactive; NPY Y1 blocker: inactive; NPY2 pot ag: inactive

Results for CN1CCN(CCCNC(=O)c2ccc(CSCc3cccc(Cl)c3)o2)CC1 ?
NPY1 pot ag: inactive; NPY Y1 blocker: inactive; NPY2 pot ag: inactive; NPY-Y2 antag: inactive

How did COc1ccc(NC(=O)c2ccc(OC(F)F)cc2)cc1Cl do in these assays?
NPY1 pot ag: inactive; NPY Y1 blocker: inactive; NPY2 pot ag: inactive; NPY-Y2 antag: inactive

Results for O=C(Nc1ccc(Oc2ccc(C(=O)O)c(C(=O)O)c2)cc1)c1cccs1 ?
NPY1 pot ag: inactive; NPY Y1 blocker: inactive; NPY2 pot ag: inactive

How did Cc1ccc(-n2ncc3c(=O)[nH]c(SCC(=O)N4CCOCC4)nc32)cc1 do in these assays?
NPY1 pot ag: inactive; NPY Y1 blocker: inactive; NPY2 pot ag: inactive; NPY-Y2 antag: inactive

Results for COc1ccc(NC(=O)c2ccc(CNS(=O)(=O)c3cccc(OC)c3)cc2)cc1 ?
NPY1 pot ag: inactive; NPY Y1 blocker: inactive; NPY2 pot ag: inactive; NPY-Y2 antag: inactive

How did COC(=O)CSc1nc2ccc(NC(=O)c3ccccc3C(=O)N3CCOCC3)cc2s1 do in these assays?
NPY1 pot ag: 109; NPY Y1 blocker: inactive; NPY2 pot ag: 95; NPY-Y2 antag: inactive

What do the screens show for `O=C(Nc1ccccc1C(=O)Nc1nnc(C(F)(F)F)s1)c1ccccc1Cl`?
NPY1 pot ag: inactive; NPY2 pot ag: inactive

What do the screens show for `Cc1nc2c3cc(F)ccc3n(Cc3ccc(F)cc3)c2s1`?
NPY1 pot ag: inactive; NPY Y1 blocker: 27.3; NPY2 pot ag: inactive; NPY-Y2 antag: 17.6

How did CCc1ccc(NC(=O)c2cc(C)on2)cc1 do in these assays?
NPY1 pot ag: inactive; NPY Y1 blocker: inactive; NPY2 pot ag: inactive; NPY-Y2 antag: inactive

What do the screens show for `O=C(Nc1ccccc1-c1ccccc1)c1ccc(Cl)c([N+](=O)[O-])c1`?
NPY1 pot ag: 71; NPY Y1 blocker: inactive; NPY2 pot ag: 29; NPY-Y2 antag: inactive

Screening results from PubChem.
